Measurements: ChEMBL document CHEMBL1123812, “Pyrroloisoquinoline antidepressants. 2. In-depth exploration of structure-activity relationships” (J Med Chem, 1987)

Key:
Mus musculus [1] = species on record: Mus musculus; test: Antagonism of tetrabenazine (TBZ)-induced depression in mice measured for ptosis; type: functional; conditions: Mus musculus; read-out: ED50
In short: (§1)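 Nonfasted male Swiss Webster mice, 18–24 g, ten per dose level and in saline controls. Test compound given ip 30 min before tetrabenazine 32 mg/kg ip; dose expressed as free base. Motor activity and ptosis scored. Control response ≤90% corrected by Abbott's formula.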

Mus musculus [2] = species on record: Mus musculus; test: Antagonism of tetrabenazine (TBZ)-induced depression measured in mice by motor activity; type: functional; conditions: Mus musculus; read-out: ED50; in short: as §1
[3] = target: Norepinephrine transporter (Rattus norvegicus, UniProt Q9WTR4); test: Inhibition of uptake of tritiated norepinephrine (NE) in rat synaptosomes; type: subcellular, Brain
Sequence of Norepinephrine transporter (Q9WTR4 whole entry): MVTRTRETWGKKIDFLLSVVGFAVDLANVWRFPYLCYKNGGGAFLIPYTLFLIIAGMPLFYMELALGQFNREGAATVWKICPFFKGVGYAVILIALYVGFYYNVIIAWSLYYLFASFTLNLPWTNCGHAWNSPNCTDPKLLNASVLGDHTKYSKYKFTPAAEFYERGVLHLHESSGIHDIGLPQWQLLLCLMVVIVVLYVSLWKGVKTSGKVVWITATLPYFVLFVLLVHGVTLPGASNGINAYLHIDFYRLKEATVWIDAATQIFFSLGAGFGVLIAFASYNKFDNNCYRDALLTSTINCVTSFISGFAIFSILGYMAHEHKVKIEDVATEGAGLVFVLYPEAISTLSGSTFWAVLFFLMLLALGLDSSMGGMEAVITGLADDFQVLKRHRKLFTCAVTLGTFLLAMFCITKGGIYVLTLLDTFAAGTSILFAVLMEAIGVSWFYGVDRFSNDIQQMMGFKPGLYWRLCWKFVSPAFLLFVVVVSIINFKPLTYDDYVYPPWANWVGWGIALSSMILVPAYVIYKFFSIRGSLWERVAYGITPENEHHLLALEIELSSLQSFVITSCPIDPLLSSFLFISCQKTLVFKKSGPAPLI

Mus musculus [4] = species on record: Mus musculus; test: Gross behavioral effects ascertained in mice; W indicates weak stimulant or depressant activity of little significance.; type: functional, organism-based
In short: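 Male Swiss Webster mice, 18–24 g, three per dose, given ip doses of 1, 3, 10, 30, 100 and 300 mg/kg. Observed for gross behavior and held for 4 days. Scored as weak (W), stimulant (S), depressant (D) or convulsant (C).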

[5] = target: Sodium-dependent dopamine transporter (Rattus norvegicus, UniProt P23977); test: Inhibition of the uptake of tritiated dopamine (DA) in rat synaptosomes; type: subcellular, Brain
Sequence of Sodium-dependent dopamine transporter (P23977 whole entry): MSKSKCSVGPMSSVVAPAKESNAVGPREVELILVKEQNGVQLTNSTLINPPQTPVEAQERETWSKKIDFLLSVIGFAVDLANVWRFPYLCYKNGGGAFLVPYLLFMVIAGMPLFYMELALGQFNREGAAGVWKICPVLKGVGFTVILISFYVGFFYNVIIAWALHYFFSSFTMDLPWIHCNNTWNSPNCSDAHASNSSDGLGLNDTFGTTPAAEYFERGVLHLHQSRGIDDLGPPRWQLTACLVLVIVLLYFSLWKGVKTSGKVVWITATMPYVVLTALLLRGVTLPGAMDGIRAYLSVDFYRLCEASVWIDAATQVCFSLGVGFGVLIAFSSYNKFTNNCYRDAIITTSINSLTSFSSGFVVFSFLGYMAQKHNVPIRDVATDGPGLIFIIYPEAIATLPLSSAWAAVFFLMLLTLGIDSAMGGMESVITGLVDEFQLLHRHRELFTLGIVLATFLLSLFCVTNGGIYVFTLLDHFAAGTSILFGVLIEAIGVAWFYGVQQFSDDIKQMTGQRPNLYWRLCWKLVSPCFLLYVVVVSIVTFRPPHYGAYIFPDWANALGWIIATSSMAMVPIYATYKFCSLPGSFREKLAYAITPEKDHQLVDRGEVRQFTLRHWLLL

[6] = target: D(2) dopamine receptor (Rattus norvegicus) (UniProt P61169); test: Binding affinity towards dopamine receptor D2 at 1.0 uM concentration
Sequence of D(2) dopamine receptor (Rattus norvegicus) (P61169 whole entry): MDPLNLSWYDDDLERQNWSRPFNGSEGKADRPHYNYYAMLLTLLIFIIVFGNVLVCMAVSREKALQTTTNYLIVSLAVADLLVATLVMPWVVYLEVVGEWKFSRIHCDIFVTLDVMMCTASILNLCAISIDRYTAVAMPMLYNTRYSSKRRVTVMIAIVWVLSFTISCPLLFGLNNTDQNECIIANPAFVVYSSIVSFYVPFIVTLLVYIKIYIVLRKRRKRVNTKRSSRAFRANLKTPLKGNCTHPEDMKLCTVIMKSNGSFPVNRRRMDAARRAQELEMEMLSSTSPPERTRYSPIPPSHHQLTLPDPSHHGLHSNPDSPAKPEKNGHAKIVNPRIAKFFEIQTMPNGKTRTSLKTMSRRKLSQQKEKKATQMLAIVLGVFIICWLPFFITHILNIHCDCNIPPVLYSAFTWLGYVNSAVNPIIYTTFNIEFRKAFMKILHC
In short: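 Rat brain crude synaptic membranes in 20 mM NaHEPES pH 7.5. Ligands: α1 cortex […] 0.4 nM, nonspecific with (-)-NE 100 μM, 30 min at 25 °C. […] D2 striatum [3H]spiperone 0.05 nM with (+)-butaclamol 1 μM, 45 min at 37 °C. S1 cortex [3H]5-HT 1 nM plus glutathione and MgCl2, with 5-HT 10 μM, 20 min at 37 °C. […] Samples filtered on GF/B and counted.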

[7] = target: Sodium-dependent serotonin transporter (Rattus norvegicus) (UniProt P31652); test: Ability to inhibit the uptake of [3H]- serotonin(5-HT) 0.1 uM concentration at rat brain synaptosomes; type: functional, subcellular
Sequence of Sodium-dependent serotonin transporter (Rattus norvegicus) (P31652 whole entry): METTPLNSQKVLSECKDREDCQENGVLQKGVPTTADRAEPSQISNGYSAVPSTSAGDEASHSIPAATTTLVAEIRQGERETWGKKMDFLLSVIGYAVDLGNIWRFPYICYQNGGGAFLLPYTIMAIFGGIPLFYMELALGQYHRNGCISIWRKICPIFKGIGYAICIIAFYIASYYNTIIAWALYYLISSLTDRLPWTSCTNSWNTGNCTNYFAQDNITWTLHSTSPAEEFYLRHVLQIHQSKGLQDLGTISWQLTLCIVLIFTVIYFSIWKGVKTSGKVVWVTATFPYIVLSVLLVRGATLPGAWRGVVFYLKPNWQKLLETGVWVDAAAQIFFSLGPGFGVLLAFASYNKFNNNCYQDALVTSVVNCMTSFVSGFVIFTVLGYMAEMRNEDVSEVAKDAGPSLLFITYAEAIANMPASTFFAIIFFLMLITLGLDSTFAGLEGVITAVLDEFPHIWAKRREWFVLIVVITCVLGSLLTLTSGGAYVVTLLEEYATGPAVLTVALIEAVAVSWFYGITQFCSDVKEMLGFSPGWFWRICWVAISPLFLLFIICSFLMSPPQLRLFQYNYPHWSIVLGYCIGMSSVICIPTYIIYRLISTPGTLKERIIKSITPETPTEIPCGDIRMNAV
In short: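 Male Wistar rat brain synaptosomes (P2 fraction): hypothalamus for NE, striatum for DA, cerebral cortex for 5-HT. Buffer is Tris- or HEPES-buffered salt medium with glucose, ascorbate and nialamide, pH 7.4 at 37 °C. Preincubated 10 min at 37 °C with compound. Uptake started with [3H]NE 100–300 nM, [3H]DA 50–300 nM or [3H]5-HT 100–200 nM, incubated 3 min (DA) or 6–10 min (NE, 5-HT). Blanks held on ice. Filtered, counted by scintillation.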

| Structure (SMILES) | ED50 (Mus musculus [1]) [mg/kg] | ED50 (Mus musculus [2]) [mg/kg] | Ki [3] [nM] | behavior (Mus musculus [4]) | Ki [5] [nM] | inhibition [6] [%] | inhibition [7] [%] |
| --- | --- | --- | --- | --- | --- | --- | --- |
| Br.Cn1ccc2c1[C@@H](c1ccccc1)CN1CCC[C@@H]21 | ~0.75 | 2.4 | 7.5 | Weak | 9.8 | – | – |
| CCn1cc(C(=O)O)c(=O)c2ccc(Cc3ccccc3)nc21 [AMFONELIC ACID] | – | – | 41.1 | – | 7.2 | – | – |
| c1ccc([C@H]2CN3CC[C@H]3c3ccccc32)cc1 | 1.25 | ~2 | 6.3 | – | 81.6 | – | – |
| N#Cc1ccc([C@@H]2CN3CCC[C@@H]3c3ccccc32)cc1 | ~2 | ~2 | – | – | – | – | – |
| Br.O[C@@]1(c2ccccc2)CN2CCC[C@H]2c2ccccc21 | 6.2 | ~25 | 40.8 | Weak | 258 | – | – |
| Br.COc1ccc([C@@H]2CN3CCC[C@H]3c3ccccc32)cc1 | 3 | ~50 | 27.6 | Weak | 119 | – | – |
| COc1ccc2c(c1)[C@H]1CCCN1C[C@H]2c1ccccc1 | – | – | 2.2 | – | 2.8 | – | – |
| Clc1ccc([C@@H]2CN3CCC[C@H]3c3cc(Cl)ccc32)cc1 | ~37 | > 100 | 33.8 | Weak | 65.1 | – | – |
| CSc1ccc([C@@H]2CN3CCC[C@@H]3c3ccccc32)cc1 (stereo in doubt; (-)-48b) | – | – | – | – | – | 5 | – |
| FC(F)(F)c1cccc([C@@H]2CN3CCCC3c3cc(Cl)ccc32)c1 (stereo partly drawn) | – | – | 32.6 | – | 168 | – | – |
| FC(F)(F)c1cccc([C@@H]2CN3CCC[C@@H]3c3ccccc32)c1 (stereo in doubt; (+)-37b) | – | – | 1.5 | – | 25.7 | – | – |
| CN1Cc2c(N)cccc2C(c2ccccc2)C1 (stereo not drawn) [NOMIFENSINE] | 0.11 | 0.18 | – | Partial stimulant | – | – | – |
| CCCCc1ccc([C@@H]2CN3CCC[C@@H]3c3ccccc32)cc1 | 9.1 | > 60 | 29.9 | Weak | 230 | – | – |
| Clc1cccc2c1[C@H](c1ccccc1)CN1CCC[C@H]21 | – | – | 11.6 | – | 25.3 | – | – |
| Br.COc1ccc([C@@H]2CN3CCC[C@@H]3c3ccccc32)cc1 | 0.03 | 0.27 | 0.79 | Weak | 5.2 | – | – |
| CCN1Cc2ccccc2C(c2ccccc2)C1 (stereo not drawn) | ~10 | ~10 | 5.6 | Weak | 36.4 | – | – |
| Br.Clc1ccc2c(c1)[C@H]1CCCN1C[C@H]2c1ccccc1 | ~0.5 | ~0.3 | 0.62 | – | 2.5 | – | – |
| O[C@]1(c2ccccc2)CN2CCC[C@H]2c2ccccc21 | 1.6 | 8.4 | 8.1 | Weak | 28.5 | – | – |
| COc1ccc(NC(=O)Nc2ccc([C@@H]3CN4CCC[C@H]4c4ccccc43)cc2)cc1 | – | – | 15 | – | 8.8 | – | – |
| Br.O=[N+]([O-])c1ccc([C@@H]2CN3CCC[C@@H]3c3ccccc32)cc1 | 0.08 | 0.17 | 3.4 | Weak | 94.2 | – | – |

| Structure (SMILES) | ED50 (Mus musculus [1]) [mg/kg] | ED50 (Mus musculus [2]) [mg/kg] | Ki [3] [nM] | behavior (Mus musculus [4]) | Ki [5] [nM] | inhibition [6] [%] | inhibition [7] [%] |
| --- | --- | --- | --- | --- | --- | --- | --- |
| Br.c1csc([C@H]2CN3CCC[C@H]3c3ccsc32)c1 | ~30 | ~24 | 14.6 | Weak | 39.8 | – | – |
| COc1cccc2c1[C@H](c1ccccc1)CN1CCC[C@H]21 | 1.2 | 10 | 11.5 | Weak | 12.3 | – | – |
| O=C(Nc1ccccc1)Nc1ccc([C@@H]2CN3CCC[C@@H]3c3ccccc32)cc1 | – | – | 117 | – | 24.5 | – | – |
| Br.c1ccc2c(c1)[C@@H](C1CCCCC1)CN1CCC[C@@H]21 | 1.9 | 6.4 | 81 | Weak | 604 | – | – |
| C[C@@]12CCCN1C[C@H](c1ccc(Cl)cc1)c1ccccc12 | 1.5 | 6.8 | 3.8 | Weak | 7.6 | – | – |
| NC(=O)c1ccc([C@@H]2CN3CCC[C@@H]3c3ccccc32)cc1 | – | – | 90.2 | – | 84.5 | – | – |
| Clc1ccc([C@@H]2CN3CCC[C@H]3c3ccccc32)cc1 | 5.4 | 8.1 | – | Weak | – | – | – |
| Cc1ccccc1[C@@H]1CN2CCC[C@@H]2c2ccccc21 | ~1 | ~1 | 5.6 | – | 117 | – | – |
| c1ccc([C@H]2CN3CCCC[C@H]3c3ccccc32)cc1 | > 30 | > 30 | 13.7 | Weak | > 1000 | – | – |
| FC(F)(F)c1ccc([C@@H]2CN3CCC[C@@H]3c3ccccc32)cc1 | ~2 | > 3 | 10.6 | – | 128 | – | – |
| Clc1ccc([C@@H]2CN3CCC[C@@H]3c3ccccc32)c(Cl)c1 | ~1 | ~2 | – | – | – | – | – |
| Br.Oc1ccccc1[C@@H]1CN2CCC[C@@H]2c2ccccc21 | ~2 | > 3 | 8.8 | Weak | 360 | – | – |
| Fc1cccc(Cl)c1[C@@H]1CN2CCC[C@@H]2c2ccccc21 | > 3 | > 3 | 11.5 | – | 279 | – | – |
| FC(F)(F)c1ccc2c(c1)[C@H]1CCCN1C[C@H]2c1ccccc1 | – | – | 3.1 | – | 11.2 | – | – |
| Br.Brc1ccccc1[C@@H]1CN2CCC[C@@H]2c2ccccc21 | ~1 | ~0.6 | 1.5 | – | 26.5 | – | – |
| Br.Oc1ccc([C@@H]2CN3CCC[C@H]3c3ccccc32)cc1O | 1.8 | > 30 | 22.3 | Partial stimulant | 32.6 | 6 | – |
| Br.CS(=O)(=O)c1ccc([C@@H]2CN3CCC[C@H]3c3ccccc32)cc1 | 17.7 | > 30 | – | Weak | – | – | – |
| CSc1ccccc1[C@@H]1CN2CCC[C@@H]2c2ccccc21 | ~0.6 | ~0.6 | – | – | – | – | – |
| C[C@@]12CCCN1C[C@@H](c1ccc(Cl)cc1)c1ccccc12 | – | – | ~100 | Weak | ~100 | – | 21 |
| Clc1ccc([C@@H]2CN3CCC[C@H]3c3ccccc32)cc1Cl | 8 | ~41 | 16 | Weak | 30.8 | – | – |
